The source of these data is PubChem BioAssay.

Experiment [1] in a line: inhibitors of TNFa-induced NFkB p65 translocation, primary screen, imaging, HUVEC, MLSMR starter and 10KST1 sets (AID 438;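 active = inhibition above 20% together with a positive visual image hit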;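 note: compound added about 3h40 before a 20 min TNFalpha stimulation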;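 for inhibition: signal is the nuclear over cytoplasmic p65 intensity ratio per well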). To be noted: HUVEC TNFa-induced p65 nuclear translocation; cell count: measured here: nuclei count (cytotoxicity indicator), at 2.08 µM; inhibition: at 2 µM, stronger effect = higher value, 0% TNFa-plus-vehicle, 100% no-TNFa wells.
The nature of experiment [2]: inhibitors of mutant huntingtin aggregation, primary screen, imaging, exon1htt(103Q)mCFP cells, high-content imaging (AID 483;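 active = visual image review flags a hit and inhibition of aggregation exceeds 20%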;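 note: compound exposure lasted 3 days before fixation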;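 for nuclei count: percent of the per-plate median nuclei count of sample wells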). The conditions noted are these: exon1htt(103Q)mCFP cell line, aggregate imaging, at 2 µM; inhibition of aggregation: stronger effect = higher value; nuclei count: measured here: cell count, toxicity.
Experiment [3] is described as follows: inhibitors of E-selectin induction by TNFa, primary screen, imaging, HUVEC, immunofluorescence, MLSMR starter and 10KST1 sets (AID 487;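 active = visually confirmed hit in the image check and inhibition above 20%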;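 for inhibition: signal is fraction of cell area covered by stained E-selectin grains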;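 for nuclei count: 100% = median nuclei count of all wells on the same plate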). The conditions noted are these: HUVEC TNFalpha-induced E-selectin immunofluorescence imaging, at 2 µM; inhibition: stronger effect = higher value; nuclei count: measured here: cell number, toxicity.
Experiment [4] addresses Voltage-gated potassium channel subunit beta-2 (Rattus norvegicus) (UniProt P62483). Description: KvBeta enzyme negative modulators, primary screen, biochemical, NADPH fluorescence (AID 622;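 active = fluorescence slope higher than the sample average by over 3 SD, cut at about -0.22 in these data, passing the limit was not always enough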;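 note: slope of raw intensity against log time taken from 70 to 1610 s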). The conditions noted are these: recombinant KvBeta, 4-cyanobenzaldehyde reduction, at 10 µM, stronger effect = higher value.
Experiment [5] shares this target. Description: KvBeta positive modulators, primary screen, biochemical, NADPH fluorescence (AID 623;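 active = NADPH fluorescence slope more negative than the mean of all samples by about 3 SD, 99.7% confidence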;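 note: fluorescence intensity change per second fitted from 20 to 320 s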). To be noted: Recombinant KvBeta, NADPH fluorescence decrease slope, 10 min; at 10 µM; stronger effect = lower value.
For experiment [6], the target named is Alpha-2C adrenergic receptor (Homo sapiens) (UniProt P18825). Put plainly: modulators of alpha2C/GIRK thallium flux, primary screen, cell-based, HEK293 alpha2C/GIRK1/2 (AID 624).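 Note: slope of fluorescence ratio to pre-addition baseline per second over 15 to 24 s.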 The conditions noted are these: thallium flux BTC fluorescence, at 10 µM, actives lie on both sides.
A short description of experiment [7]: inhibitors of larval lipid processing in zebrafish, primary screen, whole organism, PED6 fluorescence, gall bladder and intestine (AID 686;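 active = a full or partial loss of lipid-probe fluorescence in the fish gall bladder, intestine or both, judged by eye; inactive = no fluorescence loss, or compound toxic to the fish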;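 note: signal comes from phospholipase A2 cleavage of quenched PED6 carried via bile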). To be noted: Zebrafish larvae PED6 lipid processing, fluorescence scoring; screened at 20 µM (by protocol). The gist of the method: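 Doses: 20 µM single dose. Test system: live zebrafish larvae aged 5-7 days, whole organism. Quantity: five larvae per well. Measured by: By-eye fluorescence microscopy. Reagent: ingested quenched lipid PED6 at 100 nM. Read-out: visual per-well fluorescence inhibition score. Times: overnight exposure of larvae to compound plus PED6.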

A short description of experiment [8]: inhibitors of Sendai virus-induced IRF3 signaling, primary screen, TLR/RLR signaling modifier project, cell-based, Sendai virus stimulus, luciferase, 10K MLSCN set (AID 602276;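 active = inhibition at or above 50% at 10 µM; inactive = inhibition below 50%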;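 note: firefly luciferase from ISG56 promoter only with Renilla not read in this screen; 0% = Sendai virus plus DMSO and 100% = medium plus DMSO without virus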). To be noted: HEK293 RL24 IRF3 luciferase reporter, at 10 µM, stronger effect = higher value. (In a reporter assay the amount or activity of a reporter protein is the signal.)
Experiment [9] can be described thus: inhibitors of poly I:C-induced TLR3 signaling, primary screen, cell-based, poly I:C stimulus, luciferase, 10K MLSCN set (AID 602277;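 active = inhibition of the reporter signal at or above 50%; inactive = inhibition below 50%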). The conditions noted are these: HEK293-TLR3 RL24 IRF3 luciferase reporter, at 10 µM, stronger effect = higher value.

Activity calls are given as the source filed them.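 Rule for the calls, unless noted: active = fluorescence slope after compound addition differing from the mean of all screened samples at 99.7% confidence, in either direction; inactive = the rest.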

Alpha-2C adrenergic receptor (Homo sapiens), sequence (P18825 whole entry, looked up): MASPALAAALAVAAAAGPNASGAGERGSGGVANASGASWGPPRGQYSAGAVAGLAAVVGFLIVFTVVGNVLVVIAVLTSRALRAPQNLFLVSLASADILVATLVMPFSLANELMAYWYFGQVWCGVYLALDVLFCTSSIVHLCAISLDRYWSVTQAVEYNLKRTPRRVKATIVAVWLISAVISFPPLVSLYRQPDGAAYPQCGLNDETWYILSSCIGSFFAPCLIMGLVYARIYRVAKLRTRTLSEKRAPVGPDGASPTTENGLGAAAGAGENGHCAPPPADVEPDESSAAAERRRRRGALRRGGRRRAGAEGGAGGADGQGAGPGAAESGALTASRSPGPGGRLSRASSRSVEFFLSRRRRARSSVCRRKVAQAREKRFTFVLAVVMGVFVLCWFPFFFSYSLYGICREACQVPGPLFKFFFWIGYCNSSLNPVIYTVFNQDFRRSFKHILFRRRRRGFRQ
Voltage-gated potassium channel subunit beta-2 (Rattus norvegicus), sequence (P62483 whole entry, looked up): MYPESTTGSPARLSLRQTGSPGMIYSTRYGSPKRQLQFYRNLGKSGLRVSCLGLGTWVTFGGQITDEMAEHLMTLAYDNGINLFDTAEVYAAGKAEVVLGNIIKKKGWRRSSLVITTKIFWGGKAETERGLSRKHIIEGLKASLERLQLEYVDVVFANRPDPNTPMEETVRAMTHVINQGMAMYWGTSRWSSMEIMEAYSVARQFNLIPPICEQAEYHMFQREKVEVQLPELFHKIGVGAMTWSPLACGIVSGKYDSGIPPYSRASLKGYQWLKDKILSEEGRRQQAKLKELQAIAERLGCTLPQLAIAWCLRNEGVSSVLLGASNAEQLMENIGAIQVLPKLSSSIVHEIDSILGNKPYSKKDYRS

Usually inhibition stands for the drop in the measured response relative to a control, in per cent. On to `O=C(NCCCN1CCN(c2cccc(Cl)c2)CC1)c1ccc(N2CCCC2=O)cc1`, for which, in experiment [1], the cell count was found to be 763. Besides, the inhibition in [1] is -10% (inactive); in experiment [3], 46.9% (inactive); in experiment [8], 10.3% (inactive); in [9] it was 0.162% (inactive). Besides, the inhibition of aggregation in experiment [2] is 11.5% (inactive). Further, the nuclei count came to 97.9% in experiment [2] and 105% in [3]. Also, in experiment [4], the fluorescence slope is -0.479 (inactive). Also, the NADPH fluorescence slope in [5] is -5.9e-05 (inactive). The slope in experiment [6] is 0.00509 (inactive). Moreover, the result in experiment [7] was inactive.

Consider `CCn1cnc2sc(C(=O)Nc3ccc4c(c3)OCO4)c(C)c2c1=O`, for which, in experiment [1], the cell count is 473. The inhibition is -14.7% (inactive) in [1], -47.6% (inactive) in experiment [3], -47.3% (inactive) in experiment [8] and -111% (inactive) in [9]. In addition, the inhibition of aggregation in [2] is 7.4% (inactive). Also, the nuclei count amounted to 102% in experiment [2] and 90.6% in experiment [3]. Moreover, the fluorescence slope in experiment [4] is -0.361 (inactive). The NADPH fluorescence slope in experiment [5] is -7e-05 (inactive). Also, the slope in experiment [6] is 0.00678 (inactive). The outcome in experiment [7] was inactive.

With `COC(=O)Nc1sccc1C(=O)Nc1sccc1C(=O)OC`, the cell count in experiment [1] was 330. Further, the inhibition in experiment [1] is -0.2% (inactive); in experiment [3], 17.9% (inactive); in experiment [8], 1.3% (inactive); in [9], -4.09% (inactive). The inhibition of aggregation in experiment [2] was 23.3% (inactive). The nuclei count in experiment [2] worked out at 96.8%; in experiment [3], 95.9%. In addition, in experiment [4], the fluorescence slope was -0.431 (inactive). The NADPH fluorescence slope in experiment [5] was -3.4e-05 (inactive). Further, the slope in experiment [6] was 0.00336 (inactive). Moreover, the outcome in experiment [7] was inactive.

As for `COc1ccc(C2C(C(=O)c3sc(C)nc3C)=C(O)C(=O)N2CCN(C)C)cc1` (centres undefined), the cell count in experiment [1] amounted to 560. The inhibition in [1] is 13.4% (inactive); in experiment [3] it was -15.4% (inactive); in experiment [8], 10.9% (inactive); in experiment [9] it was 9.69% (inactive). In addition, the inhibition of aggregation in experiment [2] was 6.9% (inactive). Besides, the nuclei count was determined as 110% in experiment [2] and 123% in [3]. For the same compound, in experiment [4], the fluorescence slope is -0.335 (inactive). Further, the NADPH fluorescence slope in experiment [5] is -6.7e-05 (inactive). The slope in experiment [6] is 0.00568 (inactive). Further, the compound was classed as inactive in [7].

Turning to `Cc1nn(Cc2ccccc2)c(C)c1NC(=O)c1cc(-c2ccco2)on1`, the cell count in experiment [1] was determined as 408. The inhibition in experiment [1] was -8.1% (inactive); in experiment [3] it was -15.3% (inactive); in experiment [8] it was 9.89% (inactive); in [9], 12.8% (inactive). Further, in experiment [2], the inhibition of aggregation was -15.5% (inactive). Also, the nuclei count in [2] and in [3] was 101% in each case. For the same compound, in [4], the fluorescence slope is -0.347 (inactive). Further, the NADPH fluorescence slope in experiment [5] is -6.8e-06 (inactive). For the same compound, in experiment [6], the slope was 0.00588 (inactive). Also, in [7], the outcome was inactive.

Turning to `CCOC(=O)CC(=O)CSc1nc(-c2cccnc2)ccc1C#N`, the cell count in experiment [1] was 908. Further, the inhibition in experiment [1] is 11.4% (inactive); in [3] it was -90.5% (inactive); in [8], -15.8% (inactive); in [9] it was -33.1% (inactive). The inhibition of aggregation in experiment [2] is -23.5% (inactive). In addition, the nuclei count in [2] stood at 87.2%; in [3], 128%. Also, in experiment [4], the fluorescence slope was -0.0463 (active). Further, in experiment [5], the NADPH fluorescence slope was -1.8e-05 (inactive). The slope in experiment [6] was 0.013 (active). In addition, the outcome in [7] was inactive.

As for `O=C(CSc1nc2cc(S(=O)(=O)N3CCOCC3)ccc2o1)NC1CCCc2ccccc21` (centres undefined), the cell count in [1] worked out at 571. For the same compound, the inhibition was -16.3% (inactive) in experiment [1], 36.5% (inactive) in [3], 11.5% (inactive) in [8] and 99.3% (active) in experiment [9]. The inhibition of aggregation in experiment [2] was -7.6% (inactive). Also, the values for the nuclei count in [2] and in experiment [3] were 89.9% and 86.1%, respectively. The fluorescence slope in experiment [4] is -0.363 (inactive). In experiment [5], the NADPH fluorescence slope is -8.5e-05 (inactive). Moreover, the slope in experiment [6] was 0.00378 (inactive). Moreover, the result in experiment [7] was inactive.

As for `C=CCNc1nc2c(c(=O)n(C)c(=O)n2C)n1CCCCCC`, the cell count in experiment [1] was 438. The inhibition is 4.7% (inactive) in experiment [1], 4% (inactive) in experiment [3], 8.07% (inactive) in experiment [8] and -34.5% (inactive) in experiment [9]. Also, in experiment [2], the inhibition of aggregation was -8% (inactive). The nuclei count was 94.9% in [2] and 107% in [3]. In experiment [4], the fluorescence slope is -0.39 (inactive). The NADPH fluorescence slope in [5] is -3.7e-05 (inactive). Besides, in experiment [6], the slope is 0.00457 (inactive). For the same compound, the result in experiment [7] was inactive.

As for `Cc1cc(NC(=O)CSc2nc(C3CCCCC3)nc3ccccc23)no1`, in experiment [1], the cell count worked out at 725. Besides, the inhibition is -4.4% (inactive) in [1], -10.7% (inactive) in experiment [3], 12.9% (inactive) in experiment [8] and 15.3% (inactive) in experiment [9]. Besides, the inhibition of aggregation in experiment [2] was -20.3% (inactive). Moreover, the nuclei count in [2] is 110%; in [3], 106%. Moreover, in experiment [4], the fluorescence slope was -0.378 (inactive). Also, the NADPH fluorescence slope in experiment [5] is -5.4e-05 (inactive). Also, the slope in [6] was 0.00411 (inactive). Besides, in experiment [7], the result was inactive.

As to `CCc1nnc(NC(=O)CSc2nnc3ncccn23)s1`, the cell count in experiment [1] stood at 341. The inhibition in [1] is -5.8% (inactive); in [3] it was -34.8% (inactive); in [8], 18.7% (inactive); in experiment [9], 25.6% (inactive). Further, the inhibition of aggregation in [2] was -25.9% (inactive). The nuclei count is 132% in experiment [2] and 102% in experiment [3]. The fluorescence slope in experiment [4] was -0.437 (inactive). In experiment [5], the NADPH fluorescence slope is -9.3e-05 (inactive). For the same compound, the slope in [6] was 0.00648 (inactive). The compound was classed as inactive in [7].

With `CCOC(=O)c1c(N)c(C#N)nn1-c1ccccc1C(=O)OC`, the cell count in [1] came to 516. Further, the inhibition was -3.6% (inactive) in [1], -41.6% (inactive) in experiment [3], 9.81% (inactive) in experiment [8] and 20.2% (inactive) in [9]. In addition, the inhibition of aggregation in [2] was 30.5% (inactive). Further, the results for the nuclei count in experiment [2] and in [3] were 81% and 101%, respectively. For the same compound, the fluorescence slope in experiment [4] is -0.364 (inactive). Also, in experiment [5], the NADPH fluorescence slope is -4.6e-05 (inactive). In experiment [6], the slope is 0.00521 (inactive). Further, the compound was called inactive in experiment [7].

Turning to `COc1ccc(CCN(Cc2cc3cccc(C)c3[nH]c2=O)C(=O)N2CCCC2)cc1OC`, the cell count in experiment [1] is 207. Also, the inhibition in experiment [1] was 2.1% (inactive); in experiment [3], 11.6% (inactive); in experiment [8] it was 10.3% (inactive); in [9], 16.5% (inactive). Moreover, in experiment [2], the inhibition of aggregation was 8.7% (inactive). The values for the nuclei count in [2] and in [3] were 94.8% and 91.3%, respectively. In experiment [4], the fluorescence slope was -0.458 (inactive). Further, the NADPH fluorescence slope in experiment [5] is -8.2e-05 (inactive). The slope in [6] was 0.00488 (inactive). The result in [7] was inactive.
